Zone of inhibition, MIC and MBC data for two molecules are collected here from ChEMBL document CHEMBL2331322, “Synthesis and antimicrobial activity of some new benzo and naphthonitrile derivatives” (2013).

In brackets after ≈: the same amount, converted by molar mass.

Common to all, as to format: functional
The subject of assay [1] is Bacillus subtilis. The experiment in a line: Antimicrobial activity against Bacillus subtilis at 1 mg/mL after 24 hrs by agar disc diffusion method. As to conditions: read-out: DIZ. In outline:
(§1)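 Sterile 5 mm filter paper disks were impregnated with test solution in DMF (1 mg/mL) and placed on agar plates seeded with the test organism, in triplicate. Bacteria were incubated at 37 °C for 24 h and fungi for […] (so in the source). The read-out was the average inhibition zone diameter around the disks, in mm.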
For orientation: A growth-free zone around the sample is the usual read-out of agar diffusion tests.

In assay [2] the test system is Pseudomonas aeruginosa. The experiment in a line: Antimicrobial activity against Pseudomonas aeruginosa at 1 mg/mL after 24 hrs by agar disc diffusion method. As to conditions: read-out: DIZ. The method, boiled down: as §1
Assay [3] deals with Botrytis fabae. The experiment in a line: Antimicrobial activity against Botrytis fabae after 48 hrs by microdilution susceptibility test. The method, boiled down: (§2)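 MIC was determined by broth microdilution, using Müller–Hinton broth for bacteria and Sabouraud liquid medium for fungi. Stocks were made in DMF and serially diluted twofold. Wells were inoculated at 10⁶ CFU/mL and plates incubated at 36 °C for 24–48 h, with controls included. Only compounds giving agar-diffusion zones >14 mm were tested.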

For assay [4], the system named is Bacillus thuringiensis. The experiment in a line: Antimicrobial activity against Bacillus thuringiensis after 24 hrs by microdilution susceptibility test. In outline:
as §2
On the technique in general: In broth dilution the organism is exposed to a series of concentrations in liquid medium.

Assay [5] deals with Bacillus thuringiensis. The experiment in a line: Antimicrobial activity against Bacillus thuringiensis at 1 mg/mL after 24 hrs by agar disc diffusion method. Particulars: read-out: DIZ. The method, boiled down:
as §1

The test system of assay [6] is Bacillus subtilis. In words: Antimicrobial activity against Bacillus subtilis after 24 hrs by microdilution susceptibility test. In outline:
as §2

Assay [7] concerns Escherichia coli. The experiment in a line: Antimicrobial activity against Escherichia coli after 24 hrs by microdilution susceptibility test. The method, boiled down:
as §2

The test system of assay [8] is Pseudomonas aeruginosa. The experiment in a line: Antimicrobial activity against Pseudomonas aeruginosa after 24 hrs by microdilution susceptibility test. The method, boiled down: as §2
The test system of assay [9] is Escherichia coli. In words: Antimicrobial activity against Escherichia coli at 1 mg/mL after 24 hrs by agar disc diffusion method. Particulars: read-out: DIZ. The method, boiled down:
as §1

In assay [10] the test system is Botrytis fabae. The experiment in a line: Antimicrobial activity against Botrytis fabae at 1 mg/mL […] by agar disc diffusion method. As to conditions: read-out: DIZ.
Assay [11] relates to Fusarium oxysporum. In words: Antimicrobial activity against Fusarium oxysporum after 48 hrs by microdilution susceptibility test. In outline:
as §2

In assay [12] the test system is Fusarium oxysporum. The experiment in a line: Antimicrobial activity against Fusarium oxysporum at 1 mg/mL after 48 hrs by agar disc diffusion method. Particulars: read-out: DIZ. The method, boiled down:
as §1

As for `Cc1ccc(/N=N/C(C(N)=O)c2ccccc2C#N)cc1` (stereo not drawn), the zone of inhibition at 1000 µg/mL in assay [1] was 31 mm; in assay [2], 16 mm; in assay [5], 36 mm; in assay [9], 15 mm; in assay [10] it was 20 mm; in assay [12] it was 38 mm. Also, the MIC came to 25 µg/mL (≈ 89.8 µM) in assay [3]; 50 µg/mL (≈ 180 µM) in [4]; 25 µg/mL (≈ 89.8 µM) in assay [6]; 50 µg/mL (≈ 180 µM) in [7]; 12.5 µg/mL (≈ 44.9 µM) in assay [8]; 25 µg/mL (≈ 89.8 µM) in assay [11]. Also, the MBC worked out at 100 µg/mL (≈ 359 µM) in [6] and 200 µg/mL (≈ 719 µM) in assay [7].

Turning to `CCOC(=O)c1c2[nH]c(=N)c3ccccc3c2nn1-c1ccc(Cl)cc1`, the zone of inhibition at 1000 µg/mL in assay [1] worked out at 33 mm; in assay [2], 33 mm; in [5], 38 mm; in [9], 25 mm; in [10] it was 27 mm; in assay [12] it was 16 mm. In addition, the MIC in assay [3] is 50 µg/mL (≈ 136 µM); in assay [4] it was 50 µg/mL (≈ 136 µM); in [6], 25 µg/mL (≈ 68.2 µM); in [7], 50 µg/mL (≈ 136 µM); in assay [8] it was 25 µg/mL (≈ 68.2 µM); in assay [11] it was 25 µg/mL (≈ 68.2 µM). The MBC in assay [6] and in assay [7] was 200 µg/mL (≈ 545 µM) in each case.

Broadly, the MIC is the lowest concentration that inhibits growth of the organism. A higher MIC goes with a less susceptible organism. In general, MBC refers to the smallest concentration meeting the test's criterion for killing.
